Laboratory results reported in ChEMBL document CHEMBL4138319, “Discovery, Synthesis, Pharmacological Profiling, and Biological Characterization of Brintonamides A-E, Novel Dual Protease and GPCR Modulators from a Marine Cyanobacterium” (J Med Chem, 2018).
Active and inactive are the calls of the source. The calls are words filed in the database; no cut-off is given here. Square brackets hold non-standard residues; d marks the D form. Peptide text beside a SMILES is read from it. * marks the point of attachment. X1 = CC[C@H](C)[C@@H](OC(=O)/C=C/c1ccccc1)C(=O)*; dNMeF = CN[C@H](Cc1ccccc1)C(=O)O; NMeL = CN[C@@H](CC(C)C)C(=O)O

What was measured:
Kallikrein-7 [1] = biological target: T1, Kallikrein-7 (Homo sapiens, UniProt P49862); test: Mixed type inhibition of kallikrein 7 (unknown origin) using fluorescently labeled peptide substrate by fluorescence assay based Michaelis-Menten kinetic plot analysis
T1 sequence (P49862 30-253 limits assumed): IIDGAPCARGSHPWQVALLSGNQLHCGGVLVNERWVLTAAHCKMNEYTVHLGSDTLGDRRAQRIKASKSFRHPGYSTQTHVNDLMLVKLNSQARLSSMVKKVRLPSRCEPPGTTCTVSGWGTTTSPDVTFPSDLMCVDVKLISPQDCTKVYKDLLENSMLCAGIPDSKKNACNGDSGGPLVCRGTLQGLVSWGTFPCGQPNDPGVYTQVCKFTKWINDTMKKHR

Chymase = biological target: T2, Chymase (Homo sapiens, UniProt P23946); test: Inhibition of chymase (unknown origin) by fluorescence assay
T2 sequence (P23946 whole entry): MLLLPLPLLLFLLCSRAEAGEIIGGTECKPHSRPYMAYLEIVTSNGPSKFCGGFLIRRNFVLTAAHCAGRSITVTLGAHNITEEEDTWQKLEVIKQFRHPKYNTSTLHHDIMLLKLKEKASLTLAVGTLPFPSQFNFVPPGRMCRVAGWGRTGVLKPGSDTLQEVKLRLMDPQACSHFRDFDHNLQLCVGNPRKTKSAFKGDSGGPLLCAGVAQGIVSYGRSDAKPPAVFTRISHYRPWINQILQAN
In short: (§1)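 Activity followed as a time course of rising fluorescence from a fluorescently labelled peptide substrate. The initial linear slope (signal/min) was used.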

Caspase-14 = biological target: T3, Caspase-14 (Homo sapiens, UniProt P31944); test: Inhibition of human caspase 14 using Ac-WEHD-AMC fluorogenic peptide as substrate by fluorescence assay; in short: as §1
T3 sequence (P31944 whole entry): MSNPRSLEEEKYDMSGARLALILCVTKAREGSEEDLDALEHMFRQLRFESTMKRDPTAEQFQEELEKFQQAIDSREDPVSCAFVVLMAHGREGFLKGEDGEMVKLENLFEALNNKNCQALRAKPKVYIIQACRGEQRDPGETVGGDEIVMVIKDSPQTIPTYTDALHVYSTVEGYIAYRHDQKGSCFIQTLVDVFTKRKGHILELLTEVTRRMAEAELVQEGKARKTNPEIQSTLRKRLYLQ

Kallikrein-7 [2] = biological target: T1, Kallikrein-7; test: Inhibition of recombinant human kallikrein 7 assessed as decrease in cleavage of desmoglein-2 at 10 uM after 30 mins or 2 hrs by silver staining based SDS-PAGE analysis
[3] = biological target: T4, C-C chemokine receptor type 10 (Homo sapiens) (UniProt P46092); test: Antagonist activity at human CCR10 expressed in human U2OS cells assessed as inhibition of CCL27-induced beta-arrestin recruitment at 10 uM pre-incubated for 30 mins before CCL27 stimulation for 90 or 180 mins by chemiluminescence method; type: functional, cell-based; design: scale not given: the % may be the effect or the level left
T4 sequence (whole entry): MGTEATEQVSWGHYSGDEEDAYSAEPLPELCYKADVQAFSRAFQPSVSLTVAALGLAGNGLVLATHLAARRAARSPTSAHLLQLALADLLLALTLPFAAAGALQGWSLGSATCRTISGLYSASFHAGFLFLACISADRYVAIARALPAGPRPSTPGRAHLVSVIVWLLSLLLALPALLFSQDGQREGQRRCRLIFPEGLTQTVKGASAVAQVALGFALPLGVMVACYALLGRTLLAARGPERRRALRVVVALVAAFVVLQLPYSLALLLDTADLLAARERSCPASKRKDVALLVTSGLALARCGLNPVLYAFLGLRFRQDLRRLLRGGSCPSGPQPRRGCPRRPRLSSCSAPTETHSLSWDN

[4] = biological target: T5, Oxytocin receptor (Homo sapiens) (UniProt P30559); test: Antagonist activity at human OXTR expressed in CHOK1 cells assessed as oxytocin-induced beta-arrestin recruitment at 10 uM pre-incubated for 30 mins before oxytocin stimulation for 90 or 180 mins by chemiluminescence method; type: functional, cell-based; design: scale not given: the % may be the effect or the level left
T5 sequence (whole entry): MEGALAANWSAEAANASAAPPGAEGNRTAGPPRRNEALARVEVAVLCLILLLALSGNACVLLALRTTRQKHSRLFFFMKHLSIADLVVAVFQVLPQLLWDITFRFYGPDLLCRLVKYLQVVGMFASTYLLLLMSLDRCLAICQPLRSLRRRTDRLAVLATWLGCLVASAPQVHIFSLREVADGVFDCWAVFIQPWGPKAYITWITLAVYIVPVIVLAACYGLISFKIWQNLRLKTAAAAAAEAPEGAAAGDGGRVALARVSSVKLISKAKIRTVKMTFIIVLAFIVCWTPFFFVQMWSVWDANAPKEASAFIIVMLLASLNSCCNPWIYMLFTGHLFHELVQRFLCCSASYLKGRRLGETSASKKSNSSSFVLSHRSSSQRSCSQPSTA

[5] = biological target: T6, Substance-K receptor (Homo sapiens) (UniProt P21452); test: Antagonist activity at human TACR2 expressed in CHOK1 cells assessed as substance P-induced beta-arrestin recruitment at 10 uM pre-incubated for 30 mins before substance P stimulation for 90 or 180 mins by chemiluminescence method; type: functional, cell-based; design: scale not given: the % may be the effect or the level left
T6 sequence (whole entry): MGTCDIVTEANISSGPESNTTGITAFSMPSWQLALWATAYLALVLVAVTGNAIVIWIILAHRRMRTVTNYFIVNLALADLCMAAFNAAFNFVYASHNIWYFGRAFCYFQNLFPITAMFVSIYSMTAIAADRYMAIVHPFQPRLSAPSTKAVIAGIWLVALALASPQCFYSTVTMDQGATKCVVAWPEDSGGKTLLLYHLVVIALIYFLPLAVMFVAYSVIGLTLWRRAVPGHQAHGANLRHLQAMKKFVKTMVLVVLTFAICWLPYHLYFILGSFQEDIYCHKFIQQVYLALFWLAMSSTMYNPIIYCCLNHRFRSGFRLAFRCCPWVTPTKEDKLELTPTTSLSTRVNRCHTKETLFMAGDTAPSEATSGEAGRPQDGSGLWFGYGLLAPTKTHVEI

Oxytocin receptor = biological target: T7, Oxytocin receptor (Homo sapiens, UniProt P30559); test: Antagonist activity at human OXTR expressed in CHOK1 cells assessed as oxytocin-induced beta-arrestin recruitment pre-incubated for 30 mins before oxytocin stimulation for 90 or 180 mins by chemiluminescence method; type: functional, cell-based
T7 sequence (P30559 whole entry): T5 sequence (whole entry)
In short: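 PathHunter β-arrestin complementation assay, antagonist mode. Cells co-express ProLink-tagged GPCR and enzyme-acceptor-tagged β-arrestin and are pre-incubated with sample for 30 min at 37 °C or room temperature. Dose-response: 10 points, 3-fold dilutions from 20 μM, in duplicate.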

[6] = biological target: T4, C-C chemokine receptor type 10 (Homo sapiens); test: Antagonist activity at CCR10 in human MDA-MB-231 cells assessed as inhibition of CCL27-induced proliferation preincubated for 2 hrs followed by CCL27 addition measured after 48 hrs by MTT assay; type: functional, cell-based
In short: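 MDA-MB-231 cells are seeded at 10,000/well in serum-free DMEM for 24 h, then pretreated with compound for 2 h. CCL27 is added at 1 μg/mL final for 48 h. Viability is measured by MTT and compared with solvent control, mean ± SD, n = 3.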

MDA-MB-231 = test: Toxicity in human MDA-MB-231 cells assessed as inhibition of proliferation after 48 hrs by MTT assay; type: cell-based; conditions: mda-mb-231, 48 h
In short: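 MDA-MB-231 cells are grown in DMEM with 10% FBS and seeded at 10,000 cells/well for 24 h. Cells are then exposed to graded compound concentrations or DMSO for 48 h. Viability is measured by MTT.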

CC[C@H](C)[C@@H](OC(=O)/C=C/c1ccccc1)C(=O)N1CCC[C@H]1C(=O)NCC(=O)N(C)[C@@H](CC(C)C)C(=O)N[C@@H](C)C(=O)N(C)[C@H](Cc1ccccc1)C(=O)N1CCC[C@H]1C(=O)OC (X1-PG[NMeL]A[dNMeF]P-OMe)
inhibition (Kallikrein-7 [1]): Active
IC50 (Chymase): 23.2 µM
IC50 (Caspase-14): 10.1 µM
inhibition (Kallikrein-7 [2]): Active
Activity [3]: 98%
Activity [4]: 76%
Activity [5]: 97%
IC50 (Oxytocin receptor): 6.78 µM
inhibition [6]: Dose-dependent effect
Activity (MDA-MB-231): Non-Toxic
